# Experimental data: ChEMBL document CHEMBL1140448 (J Med Chem, 2005)
# What was measured:
# [1] = molecular target: Somatostatin receptor type 2 (Homo sapiens, UniProt P30874); assay: Inhibitory concentration against human somatostatin receptor type 2 in CC531 cells; type: cell-based
# How it was run: (§1)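 Competitive binding on membranes (25-50 µg protein) from stably transfected cells expressing one human sst subtype: CC531 for sst2, CHO-K1 for sst3 and sst5. Stopped with ice-cold Hepes buffer pH 7.6 and centrifuged; washed pellet γ-counted. Nonspecific binding taken with 1 µM unlabeled SRIF analogue.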
# [2] = molecular target: Somatostatin receptor type 3 (Homo sapiens, UniProt P32745); assay: Inhibitory concentration against human somatostatin receptor type 3 in CHO-K1 cells; type: cell-based; how it was run: as §1
# Rattus norvegicus [3] = organism: Rattus norvegicus; assay: Percent inhibition on PRL release from rat pituitary cells; type: functional, Pituitary gland cell; parameters: concentration or dose not given beside the values
# How it was run: (§2)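 Anterior pituitaries from female Wistar rats (180-200 g) dispersed with dispase. Cells seeded at (0.5-5) × 10^5 per well in MEM with 10% FCS and attached at least 3 days. Then 4 h incubation with or without analogue plus 10 nM GHRH, four dishes per group. Rat GH and PRL measured by commercial assay; response given as % change versus untreated control dishes.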
# Rattus norvegicus [4] = organism: Rattus norvegicus; assay: Percent inhibition on GH release from rat pituitary cells; type: functional, Pituitary gland cell; parameters: concentration or dose not given beside the values; how it was run: as §2
# Rattus norvegicus [5] = organism: Rattus norvegicus; assay: Inhibitory concentration on GH release from rat pituitary cells; type: functional, cell-based; conditions: Pituitary gland cell; how it was run: as §2
# Rattus norvegicus [6] = organism: Rattus norvegicus; assay: Inhibitory concentration on PRL release from rat pituitary cells; type: functional, cell-based; conditions: Pituitary gland cell; how it was run: as §2
# [7] = molecular target: Somatostatin receptor type 5 (Homo sapiens, UniProt P35346); assay: Inhibitory concentration against human somatostatin receptor type 5 in CHO-K1 cells; type: cell-based; how it was run: as §1
# Sequence of Somatostatin receptor type 5 (P35346 whole entry): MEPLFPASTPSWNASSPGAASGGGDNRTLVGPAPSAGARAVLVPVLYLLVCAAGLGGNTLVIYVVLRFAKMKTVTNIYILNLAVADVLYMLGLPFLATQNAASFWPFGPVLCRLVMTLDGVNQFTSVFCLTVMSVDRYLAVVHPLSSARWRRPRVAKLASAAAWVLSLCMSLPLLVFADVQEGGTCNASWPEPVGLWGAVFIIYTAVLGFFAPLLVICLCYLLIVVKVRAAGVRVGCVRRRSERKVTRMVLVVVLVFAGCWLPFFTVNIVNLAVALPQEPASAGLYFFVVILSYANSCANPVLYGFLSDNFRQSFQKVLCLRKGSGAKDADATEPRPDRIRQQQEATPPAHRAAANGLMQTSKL
# Sequence of Somatostatin receptor type 2 (P30874 whole entry): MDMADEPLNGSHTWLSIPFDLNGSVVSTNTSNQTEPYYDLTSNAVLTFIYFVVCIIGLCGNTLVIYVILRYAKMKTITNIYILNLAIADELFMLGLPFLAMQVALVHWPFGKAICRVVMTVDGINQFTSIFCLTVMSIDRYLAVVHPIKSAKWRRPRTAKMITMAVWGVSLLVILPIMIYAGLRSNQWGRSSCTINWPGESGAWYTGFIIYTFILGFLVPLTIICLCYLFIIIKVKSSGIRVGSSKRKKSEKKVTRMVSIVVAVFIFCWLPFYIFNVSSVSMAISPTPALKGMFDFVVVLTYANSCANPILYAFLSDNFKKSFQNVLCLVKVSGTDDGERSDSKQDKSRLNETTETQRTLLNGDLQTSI
# Sequence of Somatostatin receptor type 3 (P32745 whole entry): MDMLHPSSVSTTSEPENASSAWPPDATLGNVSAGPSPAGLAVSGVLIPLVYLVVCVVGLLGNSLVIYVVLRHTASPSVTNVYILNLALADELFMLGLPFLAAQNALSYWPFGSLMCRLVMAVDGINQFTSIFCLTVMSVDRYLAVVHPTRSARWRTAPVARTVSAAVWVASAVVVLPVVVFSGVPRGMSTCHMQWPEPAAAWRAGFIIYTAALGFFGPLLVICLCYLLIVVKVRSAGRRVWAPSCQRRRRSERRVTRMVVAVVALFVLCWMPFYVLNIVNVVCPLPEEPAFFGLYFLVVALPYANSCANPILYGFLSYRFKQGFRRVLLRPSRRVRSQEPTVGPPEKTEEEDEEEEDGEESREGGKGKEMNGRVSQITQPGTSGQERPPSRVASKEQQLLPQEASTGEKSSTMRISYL
compound,measurement,setting,value
CC(C)[C@@H]1NC(=O)[C@H](CCCCN)NC(=O)[C@@H](Cc2c[nH]c3ccccc23)NC(=O)[C@H](Cc2ccc(O)cc2)NC(=O)[C@@H](NC(=O)[C@H](N)Cc2ccc(N)cc2)CSSC[C@@H](C(=O)N[C@@H](C(N)=O)[C@H](C)O)NC1=O [listing 1 of 2 here],IC50,[1],17 nM
same,IC50,[2],> 1000 nM
CC(C)[C@@H]1NC(=O)[C@H](CCCCN)NC(=O)[C@@H](Cc2c[nH]c3ccccc23)NC(=O)[C@H](Cc2ccc(O)cc2)NC(=O)[C@@H](NC(=O)[C@H](N)Cc2ccc(N)cc2)CSSC[C@@H](C(=O)N[C@@H](C(N)=O)[C@H](C)O)NC1=O [listing 2 of 2 here],Inhibition,Rattus norvegicus [3],8%
same,Inhibition,Rattus norvegicus [4],-11%
CC(C)[C@@H]1NC(=O)[C@H](CCCCN)NC(=O)[C@@H](Cc2c[nH]c3ccccc23)NC(=O)[C@H](Cc2ccc(O)c(I)c2)NC(=O)[C@@H](NC(=O)[C@H](N)Cc2ccc(N)c(I)c2)CSSC[C@@H](C(=O)N[C@H](C(N)=O)[C@@H](C)O)NC1=O [listing 1 of 2 here],IC50,[1],0.63 nM
same,IC50,Rattus norvegicus [5],0.15 nM
same,IC50,[2],> 1000 nM
same,IC50,Rattus norvegicus [6],0.23 nM
CC(C)[C@@H]1NC(=O)[C@H](CCCCN)NC(=O)[C@@H](Cc2c[nH]c3ccccc23)NC(=O)[C@H](Cc2ccc(O)c(I)c2)NC(=O)[C@@H](NC(=O)[C@H](N)Cc2ccc(N)c(I)c2)CSSC[C@@H](C(=O)N[C@H](C(N)=O)[C@@H](C)O)NC1=O [listing 2 of 2 here],Inhibition,Rattus norvegicus [3],29%
same,Inhibition,Rattus norvegicus [4],58%
CC(C)[C@@H]1NC(=O)[C@H](CCCCN)NC(=O)[C@@H](Cc2c[nH]c3ccccc23)NC(=O)[C@H](Cc2ccc(O)cc2)NC(=O)[C@@H](NC(=O)[C@H](N)Cc2ccccc2)CSSC[C@@H](C(=O)N[C@@H](CC(=O)O)C(N)=O)NC1=O,IC50,[1],18.6 nM
same,IC50,Rattus norvegicus [5],1.1 nM
same,IC50,[2],> 1000 nM
CC(C)[C@@H]1NC(=O)[C@H](CCCCN)NC(=O)[C@@H](Cc2c[nH]c3ccccc23)NC(=O)[C@H](Cc2ccc(O)cc2)NC(=O)[C@@H](NC(=O)[C@H](N)Cc2ccc(N)cc2)CSSC[C@@H](C(=O)N[C@H](C(N)=O)[C@@H](C)O)NC1=O [listing 1 of 2 here],IC50,[1],1.6 nM
same,IC50,Rattus norvegicus [5],0.08 nM
same,IC50,[2],> 1000 nM
same,IC50,Rattus norvegicus [6],2.2 nM
CC(C)[C@@H]1NC(=O)[C@H](CCCCN)NC(=O)[C@@H](Cc2c[nH]c3ccccc23)NC(=O)[C@H](Cc2ccc(O)cc2)NC(=O)[C@@H](NC(=O)[C@H](N)Cc2ccc(N)cc2)CSSC[C@@H](C(=O)N[C@H](C(N)=O)[C@@H](C)O)NC1=O [listing 2 of 2 here],Inhibition,Rattus norvegicus [3],20%
same,Inhibition,Rattus norvegicus [4],47%
CC(C)[C@@H]1NC(=O)[C@H](CCCCN)NC(=O)[C@@H](Cc2c[nH]c3ccccc23)NC(=O)[C@H](Cc2ccc(O)cc2)NC(=O)[C@@H](NC(=O)[C@H](N)Cc2ccc(N)c(I)c2)CSSC[C@@H](C(=O)N[C@H](C(N)=O)[C@@H](C)O)NC1=O [listing 1 of 2 here],IC50,[1],1.4 nM
same,IC50,Rattus norvegicus [5],0.1 nM
same,IC50,[2],> 1000 nM
same,IC50,Rattus norvegicus [6],0.1 nM
CC(C)[C@@H]1NC(=O)[C@H](CCCCN)NC(=O)[C@@H](Cc2c[nH]c3ccccc23)NC(=O)[C@H](Cc2ccc(O)cc2)NC(=O)[C@@H](NC(=O)[C@H](N)Cc2ccc(N)c(I)c2)CSSC[C@@H](C(=O)N[C@H](C(N)=O)[C@@H](C)O)NC1=O [listing 2 of 2 here],Inhibition,Rattus norvegicus [3],35%
same,Inhibition,Rattus norvegicus [4],60%
CC(C)[C@@H]1NC(=O)[C@H](CCCCN)NC(=O)[C@@H](Cc2c[nH]c3ccccc23)NC(=O)[C@H](Cc2ccc(O)c(I)c2)NC(=O)[C@@H](NC(=O)[C@H](N)Cc2ccc(N)c(I)c2)CSSC[C@@H](C(=O)N[C@@H](CC(=O)O)C(N)=O)NC1=O [listing 1 of 2 here],IC50,[1],1.9 nM
same,IC50,[7],2.9 nM
same,IC50,[2],> 1000 nM
CC(C)[C@@H]1NC(=O)[C@H](CCCCN)NC(=O)[C@@H](Cc2c[nH]c3ccccc23)NC(=O)[C@H](Cc2ccc(O)c(I)c2)NC(=O)[C@@H](NC(=O)[C@H](N)Cc2ccc(N)c(I)c2)CSSC[C@@H](C(=O)N[C@@H](CC(=O)O)C(N)=O)NC1=O [listing 2 of 2 here],Inhibition,Rattus norvegicus [3],15%
same,Inhibition,Rattus norvegicus [4],55%
CC(C)[C@@H]1NC(=O)[C@H](CCCCN)NC(=O)[C@@H](Cc2c[nH]c3ccccc23)NC(=O)[C@H](Cc2ccc(O)cc2)NC(=O)[C@@H](NC(=O)[C@H](N)Cc2ccc(N)cc2)CSSC[C@@H](C(=O)N[C@@H](CC(=O)O)C(N)=O)NC1=O [listing 1 of 2 here],IC50,[1],11 nM
same,IC50,Rattus norvegicus [5],14.8 nM
same,IC50,[7],54 nM
same,IC50,[2],> 1000 nM
same,IC50,Rattus norvegicus [6],26 nM
CC(C)[C@@H]1NC(=O)[C@H](CCCCN)NC(=O)[C@@H](Cc2c[nH]c3ccccc23)NC(=O)[C@H](Cc2ccc(O)cc2)NC(=O)[C@@H](NC(=O)[C@H](N)Cc2ccc(N)cc2)CSSC[C@@H](C(=O)N[C@@H](CC(=O)O)C(N)=O)NC1=O [listing 2 of 2 here],Inhibition,Rattus norvegicus [3],-9%
same,Inhibition,Rattus norvegicus [4],41%
CC(C)[C@@H]1NC(=O)[C@H](CCCCN)NC(=O)[C@@H](Cc2c[nH]c3ccccc23)NC(=O)[C@H](Cc2ccc(O)cc2)NC(=O)[C@@H](NC(=O)[C@H](N)Cc2ccc(N)c(I)c2)CSSC[C@@H](C(=O)N[C@@H](CC(=O)O)C(N)=O)NC1=O [listing 1 of 2 here],IC50,[1],12 nM
same,IC50,[7],74 nM
same,IC50,[2],> 1000 nM
CC(C)[C@@H]1NC(=O)[C@H](CCCCN)NC(=O)[C@@H](Cc2c[nH]c3ccccc23)NC(=O)[C@H](Cc2ccc(O)cc2)NC(=O)[C@@H](NC(=O)[C@H](N)Cc2ccc(N)c(I)c2)CSSC[C@@H](C(=O)N[C@@H](CC(=O)O)C(N)=O)NC1=O [listing 2 of 2 here],Inhibition,Rattus norvegicus [3],12%
same,Inhibition,Rattus norvegicus [4],17%
CC(C)[C@@H]1NC(=O)[C@H](CCCCN)NC(=O)[C@@H](Cc2c[nH]c3ccccc23)NC(=O)[C@H](Cc2ccc(O)c(I)c2)NC(=O)[C@@H](NC(=O)[C@H](N)Cc2ccc(N)cc2)CSSC[C@@H](C(=O)N[C@H](C(N)=O)[C@@H](C)O)NC1=O [listing 1 of 2 here],IC50,[1],6.2 nM
same,IC50,[2],> 1000 nM
CC(C)[C@@H]1NC(=O)[C@H](CCCCN)NC(=O)[C@@H](Cc2c[nH]c3ccccc23)NC(=O)[C@H](Cc2ccc(O)c(I)c2)NC(=O)[C@@H](NC(=O)[C@H](N)Cc2ccc(N)cc2)CSSC[C@@H](C(=O)N[C@H](C(N)=O)[C@@H](C)O)NC1=O [listing 2 of 2 here],Inhibition,Rattus norvegicus [3],14%
same,Inhibition,Rattus norvegicus [4],12%
CC(C)[C@@H]1NC(=O)[C@H](CCCCN)NC(=O)[C@@H](Cc2c[nH]c3ccccc23)NC(=O)[C@H](Cc2ccc(O)cc2)NC(=O)[C@@H](NC(=O)[C@H](N)Cc2ccc(N)cc2)CSSC[C@@H](C(=O)N[C@H](CC(=O)O)C(N)=O)NC1=O [listing 1 of 2 here],IC50,[1],1.1 nM
same,IC50,[7],30 nM
same,IC50,[2],> 1000 nM
same,IC50,Rattus norvegicus [6],> 100 nM
CC(C)[C@@H]1NC(=O)[C@H](CCCCN)NC(=O)[C@@H](Cc2c[nH]c3ccccc23)NC(=O)[C@H](Cc2ccc(O)cc2)NC(=O)[C@@H](NC(=O)[C@H](N)Cc2ccc(N)cc2)CSSC[C@@H](C(=O)N[C@H](CC(=O)O)C(N)=O)NC1=O [listing 2 of 2 here],Inhibition,Rattus norvegicus [3],11%
same,Inhibition,Rattus norvegicus [4],18%
C[C@H](N)C(=O)NCC(=O)N[C@H]1CSSC[C@@H](C(=O)O)NC(=O)[C@H](CO)NC(=O)[C@H]([C@@H](C)O)NC(=O)[C@H](Cc2ccccc2)NC(=O)[C@H]([C@@H](C)O)NC(=O)[C@H](CCCCN)NC(=O)[C@H](Cc2c[nH]c3ccccc23)NC(=O)[C@H](Cc2ccccc2)NC(=O)[C@H](Cc2ccccc2)NC(=O)[C@H](CC(N)=O)NC(=O)[C@H](CCCCN)NC1=O [SOMATOSTATIN],Inhibition,Rattus norvegicus [3],30%
same,IC50,Rattus norvegicus [5],0.1 nM
same,Inhibition,Rattus norvegicus [4],66%
same,IC50,Rattus norvegicus [6],0.2 nM
